Assays:
human recombinant PDE5 = human recombinant PDE5 (Homo sapiens, UniProt O76074); assay: PDE5 inhibition, IMAP fluorescence polarization assay; format: biochemical; settings: for inhibition at 50 µM: read-out: PDE5 % inh at 50 (μM); for PDE5 inhibitory activity (in words): SAR statement vs parent compound; for reduction in PDE5 inhibitory activity of pyrazole vs pyrazoline: compounds 34 and 35 compared to compounds 1 and 4
[1] = test system: intracellular cGMP levels in HEK293 cells; assay: Luciferase cGMP biosensor assay; format: cell-based, human; settings: for intracellular cGMP levels (luminescence), concentration dependence: pretreated with sodium nitroprusside
Summary of the method: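 HEK293 cells stably expressing a GloSensor cGMP-40F construct (human PDE5A GAF-A fused to firefly luciferase) were G418-selected. Cells were seeded at 6×10⁴/well and attached overnight in DMEM + 10% FBS at 37°C, 5% CO2. They were preincubated at room temperature in CO2-independent medium with 10% FBS and 5 mmol/L luciferin. 50 μM sodium nitroprusside was added together with test compound, and luminescence was read every minute for 1 h.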

Compound	inhibition at 50 µM (human recombinant PDE5) [%]	IC50 (human recombinant PDE5) [µM]	other results
Cc1ccc(-c2cc(C(F)(F)F)nn2-c2ccc(S(N)(=O)=O)cc2)cc1 [Celecoxib, celecoxib, reference compound]	66.5		
CC(C)(C)C1=NN(c2ccc(C(=O)O)cc2)C(c2ccccc2)C1 (centres unmarked) [Compound 1, 4-(3-tert-Butyl-5-phenyl-4,5-dihydro-1H-pyrazol-1-yl)benzoic acid]	88		
CC(C)(C)C1=NN(c2ccc(C(=O)O)cc2)C(c2ccccc2F)C1 (centres unmarked) [Compound 2, 4-(3-(tert-Butyl)-5-(2-fluorophenyl)-4,5-dihydro-1H-pyrazol-1-yl)benzoic acid]	86.3		
CC(C)(C)C1=NN(c2ccc(C(=O)O)cc2)C(c2cccc(F)c2)C1 (centres unmarked) [Compound 3, 4-(3-(tert-Butyl)-5-(3-fluorophenyl)-4,5-dihydro-1H-pyrazol-1-yl)benzoic acid]	94.4	3.7	
CC(C)(C)C1=NN(c2ccc(C(=O)O)cc2)C(c2ccc(F)cc2)C1 (centres unmarked) [Compound 4, 4-(3-tert-Butyl-5-(4-fluorophenyl)-4,5-dihydro-1H-pyrazol-1-yl)benzoic acid]	80	7.7	
CC(C)(C)C1=NN(c2ccc(C(=O)O)cc2)C(c2ccccc2Cl)C1 (centres unmarked) [Compound 5, 4-(3-(tert-Butyl)-5-(2-chlorophenyl)-4,5-dihydro-1H-pyrazol-1-yl)benzoic acid]	100		
CC(C)(C)C1=NN(c2ccc(C(=O)O)cc2)C(c2cccc(Cl)c2)C1 (centres unmarked) [Compound 6, 4-(3-(tert-Butyl)-5-(3-chlorophenyl)-4,5-dihydro-1H-pyrazol-1-yl)benzoic acid]	95.7		
CC(C)(C)C1=NN(c2ccc(C(=O)O)cc2)C(c2ccc(Cl)cc2)C1 (centres unmarked) [Compound 7, 4-(3-tert-Butyl-5-(4-chlorophenyl)-4,5-dihydro-1H-pyrazol-1-yl)benzoic acid]	85	3.3	
CC(C)(C)C1=NN(c2ccc(C(=O)O)cc2)C(c2ccccc2Br)C1 (centres unmarked) [Compound 8, 4-(5-(2-Bromophenyl)-3-(tert-butyl)-4,5-dihydro-1H-pyrazol-1-yl)benzoic acid]	100		
CC(C)(C)C1=NN(c2ccc(C(=O)O)cc2)C(c2cccc(Br)c2)C1 (centres unmarked) [Compound 9, 4-(5-(3-Bromophenyl)-3-(tert-butyl)-4,5-dihydro-1H-pyrazol-1-yl)benzoic acid]	91.4		
CC(C)(C)C1=NN(c2ccc(C(=O)O)cc2)C(c2ccc(Br)cc2)C1 (centres unmarked) [Compound 10, 4-(5-(4-Bromophenyl)-3-tert-butyl-4,5-dihydro-1H-pyrazol-1-yl)benzoic acid]	88	7.2	
CC(C)(C)C1=NN(c2ccc(C(=O)O)cc2)C(c2ccc(Cl)c(Cl)c2)C1 (centres unmarked) [Compound 12, 4-(3-(tert-Butyl)-5-(3,4-dichlorophenyl)-4,5-dihydro-1H-pyrazol-1-yl)benzoic acid]	100		
CC(C)(C)C1=NN(c2ccc(C(=O)O)cc2)C(c2c(Cl)cccc2Cl)C1 (centres unmarked) [Compound 13, 4-(3-(tert-Butyl)-5-(2,6-dichlorophenyl)-4,5-dihydro-1H-pyrazol-1-yl)benzoic acid]	99.1	28.8	
COc1ccccc1C1CC(C(C)(C)C)=NN1c1ccc(C(=O)O)cc1 (centres unmarked) [Compound 14, 4-(3-(tert-Butyl)-5-(2-methoxyphenyl)-4,5-dihydro-1H-pyrazol-1-yl)benzoic acid]	49.8	> 50	
COc1ccc(C2CC(C(C)(C)C)=NN2c2ccc(C(=O)O)cc2)cc1 (centres unmarked) [Compound 15, 4-(3-tert-Butyl-5-(4-methoxyphenyl)-4,5-dihydro-1H-pyrazol-1-yl) benzoic acid]	95		fold increase in PDE5 inhibitory potency compared to methyl derivative 22 (human recombinant PDE5; vs compound 22): 4 fold
COc1ccc(C2CC(C(C)(C)C)=NN2c2ccc(C(=O)O)cc2)c(OC)c1 (centres unmarked) [Compound 16, 4-(3-tert-Butyl-5-(2,4-dimethoxyphenyl)-4,5-dihydro-1H-pyrazol-1-yl)benzoic acid]	85.8		
COc1ccc(OC)c(C2CC(C(C)(C)C)=NN2c2ccc(C(=O)O)cc2)c1 (centres unmarked) [Compound 17, 4-(3-tert-Butyl-5-(2,5-dimethoxyphenyl)-4,5-dihydro-1H-pyrazol-1-yl)benzoic acid]	47	> 50	

Compound	inhibition at 50 µM (human recombinant PDE5) [%]	IC50 (human recombinant PDE5) [µM]	other results
CCOc1ccccc1C1CC(C(C)(C)C)=NN1c1ccc(C(=O)O)cc1 (centres unmarked) [Compound 18, 4-(3-(tert-Butyl)-5-(2-ethoxyphenyl)-4,5-dihydro-1H-pyrazol-1-yl)benzoic acid]	42.5	> 50	
CCOc1ccc(C2CC(C(C)(C)C)=NN2c2ccc(C(=O)O)cc2)cc1 (centres unmarked) [Compound 19, 4-(3-(tert-Butyl)-5-(4-ethoxyphenyl)-4,5-dihydro-1H-pyrazol-1-yl)benzoic acid]	95.3		relative potency/efficacy in increasing intracellular cGMP levels ([1]; comparison among tadalafil, celecoxib, 11 and 19): substantially higher efficacy; intracellular cGMP levels (luminescence), concentration dependence [1]: concentration-dependent increase
CC(C)(C)C1=NN(c2ccc(C(=O)O)cc2)C(c2cccc([N+](=O)[O-])c2)C1 (centres unmarked) [Compound 20, 4-(3-tert-Butyl-5-(3-nitrophenyl)-4,5-dihydro-1H-pyrazol-1-yl)benzoic acid]	87.6	3.2	
CC(C)(C)C1=NN(c2ccc(C(=O)O)cc2)C(c2ccc([N+](=O)[O-])cc2)C1 (centres unmarked) [Compound 21, 4-(3-tert-Butyl-5-(4-nitrophenyl)-4,5-dihydro-1H-pyrazol-1-yl)benzoic acid]	91		
CC(C)(C)C1=NN(c2ccc(C(=O)O)cc2)C(c2ccc(C#N)cc2)C1 (centres unmarked) [Compound 23, 4-(3-tert-Butyl-5-(4-cyanophenyl)-4,5-dihydro-1H-pyrazol-1-yl)benzoic acid]	75	13.8	
CC(C)(C)C1=NN(c2ccc(C(=O)O)cc2)C(c2ccc(O)cc2)C1 (centres unmarked) [Compound 24, 4-(3-tert-Butyl-5-(4-hydroxyphenyl)-4,5-dihydro-1H-pyrazol-1-yl)benzoic acid]	77.1		
CC(C)(C)C1=NN(c2ccc(C(=O)O)cc2)C(c2ccc(-c3ccccc3)cc2)C1 (centres unmarked) [Compound 25, 4-(5-([1,1’-Biphenyl]-4-yl)-3-(tert-butyl)-4,5-dihydro-1H-pyrazol-1-yl)benzoic acid]	100	35.6	
CC(C)(C)C1=NN(c2ccc(C(=O)O)cc2)C(c2ccc3ccccc3c2)C1 (centres unmarked) [Compound 26, 4-(3-(tert-Butyl)-5-(naphthalen-2-yl)-4,5-dihydro-1H-pyrazol-1-yl)benzoic acid]	80	21.8	
CC(C)(C)C1=NN(c2ccc(C(=O)O)cc2)C(c2ccco2)C1 (centres unmarked) [Compound 27, 4-(3-tert-Butyl-5-(furan-2-yl)-4,5-dihydro-1H-pyrazol-1-yl)benzoic acid]	23.6		PDE5 inhibitory activity (in words) (human recombinant PDE5): detrimental to the activity
CC(C)(C)C1=NN(c2ccc(C(=O)O)cc2)C(c2cccs2)C1 (centres unmarked) [Compound 28, 4-(3-tert-Butyl-5-(thiophen-2-yl)-4,5-dihydro-1H-pyrazol-1-yl)benzoic acid]	28.1		PDE5 inhibitory activity (in words) (human recombinant PDE5): detrimental to the activity
CC(C)(C)C1=NN(c2cccc(C(=O)O)c2)C(c2ccc(Cl)cc2)C1 (centres unmarked) [Compound 29, 3-(3-tert-Butyl-5-(4-chlorophenyl)-4,5-dihydro-1H-pyrazol-1-yl)benzoic acid]	100		fold reduction in PDE5 inhibitory potency compared to compound 7 (human recombinant PDE5; vs compound 7 (4-COOH, 4-chlorophenyl)): 3 fold
CC(C)(C)C1=NN(c2ccccc2C(=O)O)C(c2ccc(Cl)cc2)C1 (centres unmarked) [Compound 30, 2-(3-tert-Butyl-5-(4-chlorophenyl)-4,5-dihydro-1H-pyrazol-1-yl)benzoic acid]	46		PDE5 inhibitory activity (in words) (human recombinant PDE5): diminished the activity
CC(C)(C)c1cc(-c2ccccc2)n(-c2ccc(C(=O)O)cc2)n1 [Compound 34, 4-(3-tert-Butyl-5-phenyl-1H-pyrazol-1-yl)benzoic acid]	72	18.9	reduction in PDE5 inhibitory activity of pyrazole vs pyrazoline (human recombinant PDE5): 3–4 times
CC(C)(C)c1cc(-c2ccc(F)cc2)n(-c2ccc(C(=O)O)cc2)n1 [Compound 35, 4-(3-tert-Butyl-5-(4-fluorophenyl)-1H-pyrazol-1-yl) benzoic acid]	75	31.3	reduction in PDE5 inhibitory activity of pyrazole vs pyrazoline (human recombinant PDE5): 3–4 times
CCOC(=O)c1ccc(N2N=C(C(C)(C)C)CC2c2ccc(Cl)cc2)cc1 (centres unmarked) [Compound 36, Ethyl 4-(3-tert-butyl-5-(4-chlorophenyl)-4,5-dihydro-1H-pyrazol-1-yl)benzoate]	10.5		PDE5 inhibitory activity (in words) (human recombinant PDE5): diminished the PDE5 inhibitory activity
CCOC(=O)c1ccc(N2N=C(C(C)(C)C)CC2c2cccc([N+](=O)[O-])c2)cc1 (centres unmarked) [Compound 37, Ethyl 4-(3-tert-butyl-5-(3-nitrophenyl)-4,5-dihydro-1H-pyrazol-1-yl)benzoate]	16		PDE5 inhibitory activity (in words) (human recombinant PDE5): diminished the PDE5 inhibitory activity
CN1CC(=O)N2[C@H](c3ccc4c(c3)OCO4)c3[nH]c4ccccc4c3C[C@@H]2C1=O [Tadalafil, tadalafil, reference compound]			intracellular cGMP levels (luminescence), concentration dependence [1]: concentration-dependent increase

Source: PMC7686114 (Bioorganic chemistry, 2020)
